Results gathered from unrelated publications.
Protocols differ between the studies behind these lines.
CSF1R: Macrophage colony-stimulating factor 1 receptor (CSF1R, Homo sapiens, UniProt P07333)

COc1ncccc1-c1cnn2ccc(N3CCN(C(=O)OC(C)C)CC3)nc12
remaining binding (CSF1R; binding, competition with immobilised ligand; 1 µM): 100%

Cn1cncc1[C@](O)(COc1ccc(C#N)cc1-c1ccc(OC(F)(F)F)cc1)c1ccc(C#N)cc1
remaining binding (Macrophage colony-stimulating factor 1 receptor, autoinhibited (CSF1R, Homo sapiens, UniProt P07333); cell-free assay, competition with immobilised ligand; 1 µM): 93%

C#Cc1n[nH]c2c(-c3cn([C@@H](C)c4ccccc4)c(=O)[nH]c3=O)cc(F)cc12
inhibition (CSF1R; enzyme activity, inhibitor; 0.1 µM): 4.9%

COCc1c(-c2cc3cc(C)cc(OC)c3s2)c2c(N)ncnn2c1CN1CCNC(=O)C1
inhibition (CSF1R; cell-free assay, competition with immobilised ligand; 1 µM): 100%

C#Cc1n[nH]c2c(-c3cn(C(C)c4ccccn4)c(=O)[nH]c3=O)cc(F)cc12 (centres unmarked)
inhibition (CSF1R; enzyme activity, inhibitor; 1 µM): 5.8%

Cn1cc(-c2cc(F)cc(N3CCn4c(cc5c4CCCC5)C3=O)c2CO)cc(Nc2ccc(N3CCN(C4COC4)CC3)cn2)c1=O
inhibition (CSF1R; enzyme activity, inhibitor; 0.1 µM): 13%

Nc1ncc(-c2nc(N3CCOCC3)nc(N3CCOCC3)n2)c(C(F)F)n1
remaining binding (CSF1R; cell-free assay, competition with immobilised ligand; 10 µM): 14%

CC(C)(C)c1cc(C=C(C#N)C#N)cc(Br)c1O
remaining activity (CSF1R; enzyme activity, inhibitor; 0.5 µM): 96.8%

N#CC1(c2ccccn2)CCN(Cc2cc(C(=O)O)c(=O)n3ccccc23)CC1
remaining binding (CSF1R; cell-free assay, competition with immobilised ligand; 1 µM): 95%

Cn1cc(-c2cccc(N3CCc4c(sc5c4CC(C)(C)C5)C3=O)c2CO)cc(Nc2ccncn2)c1=O
inhibition (CSF1R; enzyme activity, inhibitor; 1 µM): 6%

O=c1[nH]c2ccccc2n1C1CCN(Cc2ccc(-c3[nH]c4cc5ncnc5cc4nc3-c3ccccc3)cc2)CC1
remaining signal (CSF1R; cell-free assay; 0.5 µM): 97%
